# Screens: PubChem BioAssay, several laboratories
# PLCb3 inh – PLC-beta3 (human) inhibition, primary screen; Q01970; AID 720704; hit rate 0.18% among 370,000; Purified PLC-beta3, fluorogenic substrate, fluorescence; inhibition, % at 12.2 µM; in the data active means inhibition above about 11%;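 further: 0% = median of compound wells on plate and 100% = full blocker control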
# VIM-2 inhibitor – blocks Pseudomonas aeruginosa VIM-2 metallo-beta-lactamase; hit rate 0.89% among 290,000; purified VIM-2, nitrocefin hydrolysis, epi-absorbance fluorescence; inhibition, % at 5.6 µM; AID 1527;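 active means inhibition above the mean of all tested compounds plus 3 SD, cutoff set per screening run, cut at about 7.5% in these data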;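 further: red hydrolysis product quenches plate fluorescence so inhibitors raise well fluorescence; 0% = enzyme with DMSO and 100% = DMSO without enzyme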
# PvdQ inh – P. aeruginosa PvdQ acylase inhibition | hit rate 0.063% among 340,000 | inhibition, % at 10 µM | purified PvdQ acylase, fluorescence plate reader; in the data active means inhibition above about 30%, passing the limit was not always enough;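 further: 0% = vehicle neutral wells and 100% = reference inhibitor wells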
# IMP-1 inhibitor – inhibitors of Pseudomonas aeruginosa IMP-1 metallo-beta-lactamase | purified IMP-1, nitrocefin hydrolysis, epi-absorbance fluorescence | inhibition, % at 5.6 µM | hit rate 0.45% among 290,000 | AID 1556;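 active means inhibition above the mean plus 3 SD of all compounds in the same screening run, cut at about 4.5% in these data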;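 further: 0% = IMP-1 with DMSO and 100% = DMSO wells lacking enzyme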
#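 system = purified recombinant IMP-1 beta-lactamase | amount = 0.2 nM IMP-1, as dispensed | medium = HEPES buffer pH 7.1 with ZnSO4 and Brij 35 | times = 25 °C, 15 min preincubation, 25 min reaction | detection = plate fluorescence quenching by hydrolysis product, ex 480/em 530 nm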
# PLC-gamma1 inh – PLC-gamma1 (human) inhibition, primary screen. P19174. purified PLC-gamma1, fluorogenic substrate, fluorescence. inhibition, % at 12.2 µM. hit rate 0.84% among 370,000. AID 720700; in the data active means inhibition above about 9.5%
# Numbers without * were called inactive; i = inactive; nt = not tested or not shown; ! = not active in a repeat. Hits are enriched below; roughly 2% of the tested compounds scored in any of these assays.
SMILES,PLCb3 inh,VIM-2 inhibitor,PvdQ inh,IMP-1 inhibitor,PLC-gamma1 inh
CCCCOc1ccc(CN2CCC(O)CC2)cc1,3.3,-2.8,-16.5,45.2*,3.2
COc1ccc(OC)c(CN2C(=O)CSCC2(C)c2nnnn2C2CCCC2)c1 (centres undefined),2.9,nt,nt,nt,-0.5
COc1ccc(N/C=C/c2nc(SC)nnc2C)cc1,-15.2,7.8*,-12.0,-2.5,-8.3
COc1ccccc1C(=O)N1CCC(Oc2cccnc2)CC1,-14.3,nt,nt,nt,-1.1
COC(=O)C1CN(Cc2cn(CCC3OCCO3)nn2)CCS(=O)(=O)N1Cc1ccc(OC)cc1 (centres undefined),1.0,nt,nt,nt,-0.7
O=C(OCC#CCSc1nnc(-c2ccc(Cl)cc2)o1)c1ccc(F)cc1,4.0,nt,nt,nt,0.3
CC1=NN(c2ccccc2)C(=O)C1=Cc1ccccc1,4.7,nt,nt,nt,10.3*
COC(=O)[C@]12C[C@H](CC(=O)N3CCN(C(=O)C4CC4)CC3)C(=O)N(Cc3ccc(Cl)cc3Cl)C1=C[C@H](C1CCCC1)O[C@@H]2C,3.3,nt,nt,nt,0.4
C#CCNC(=O)C[C@@H]1C[C@@](CCC(=O)OCC)(C(=O)OCC)C2=CCCCN2C1=O,0.9,nt,nt,nt,-0.7
CCOC(=O)[C@@]12CCCC=C1N(CCc1ccc(Cl)cc1)C(=O)[C@H]2CC(=O)NCc1cccs1,2.8,nt,nt,nt,-0.8
S=c1[nH]nc(-c2ccco2)n1/N=C/c1cccc(Cl)c1,-10.7,9.1*,-13.6,-3.9,-2.9
COc1ccccc1CNC(=O)N1CCN(c2ccccc2C)CC1,-7.2,1.1,-9.8,52.5*,2.4
C=c1[nH]cc(C(C)c2c(C)n(C)c3ccccc23)/c1=C/C (centres undefined),-36.0,nt,nt,nt,-28.2
CN(C)c1nc(N)nc(Cn2ccnc2)n1,3.4,8.8*,-19.1,-3.1,4.8
CC1CCN(CCNC(=O)c2ccc(NC(=O)C3CCCO3)cc2)CC1 (centres undefined),0.3,-0.1,2.2,-2.4,1.8
COC(=O)[C@H](CC(C)C)N(CCCc1cn(Cc2ccccc2)nn1)S(=O)(=O)c1ccccc1Br,8.5,nt,nt,nt,4.7
CC(C)C(=O)NC(=S)Nc1ccccc1C(=O)Nc1ccccc1,1.2,-2.9,-5.5,19.0*,3.8
CCOc1ccccc1N(CC(=O)OC)S(C)(=O)=O,2.5,-2.3,-11.0,4.9*,1.4
CN(c1ncnc(N)c1[N+](=O)[O-])C1CCCCC1,-10.5,-0.7,37.9*,-1.0,2.9
O=S1(=O)c2c(cccc2N2CC[C@@H](O)C2)O[C@H]2CCN1C2,1.6,nt,nt,nt,-1.3
O=S1(=O)CCN2C(c3ccc4c(c3)CCCC4)=CSC2=N1,11.2*,-1.0,-23.7,0.6,0.9
O=C(OCc1ccccc1)N(CCCCN(CCCNCc1ccccc1)C(=O)OCc1ccccc1)CCCNCc1ccccc1,4.5,nt,-9.2,nt,10.0*
COC(=O)C1CN(Cc2ccc(OC)cc2)CCS(=O)(=O)N1Cc1cn(CCOC(C)=O)nn1 (centres undefined),1.7,nt,nt,nt,2.3
O=S1(=O)c2ccc(N3CCC[C@H]3CO)cc2OCCCN1C1CC1,-3.8,nt,nt,nt,-4.8
CCOC(=O)C(NC=O)(NC(C)(C)C)C(=O)OCC,2.2,-1.6,-8.7,4.8*,0.8
SMILES,PLCb3 inh,VIM-2 inhibitor,PvdQ inh,IMP-1 inhibitor,PLC-gamma1 inh
O=C(NCC1CCN(C(=O)C(=O)c2cccs2)CC1)c1cccnc1,1.1,nt,nt,nt,1.1
COc1ccc2ccccc2c1-c1c(C(=O)c2ccc(Br)cc2)[nH]c(N)c1C(=O)NC1CCCCC1,-9.0,nt,nt,nt,-3.5
O=C(Cc1ccccc1)Nc1nc2ccccc2s1,-3.6,0.6,-1.5,-2.1,-1.8
Cc1ccccc1NC(=O)[C@H]1CC(=O)O[C@@H]1c1ccccc1,-0.5,nt,nt,nt,-3.2
Cc1cc2n(n1)SC(Nc1cc(Cl)ccc1Cl)N2 (centres undefined),2.9,-5.5,-12.1,-2.5,1.0
CC(=O)NC12CC3CC(C1)CC(C(=O)N(C)CC(=O)Nc1ccccc1Cl)(C3)C2,0.2,nt,4.8,nt,3.7
COc1ccc(/C(C)=N/NC(=O)Cc2cc(=O)[nH][nH]2)cc1OC,1.6,nt,nt,nt,0.6
O=C(N[C@H]1C[C@@H]2O[C@H](CO)CC[C@@H]2O[C@@H]1CCc1ccc(-c2cccnc2)cc1)c1cccc(F)c1,1.3,nt,nt,nt,0.3
COc1ccc(CCN2C(=O)CC(C(C)c3ccccc3)C2=O)cc1OC (centres undefined),1.8,-0.7,-4.1,23.6*,-0.9
CCOC(=O)C1CCN(C(=O)c2cc3c(=O)n4cccc(C)c4nc3s2)CC1,-102.8,10.4*,-8.0,-0.5,-60.7
C=CCN1C(=O)[C@@H](CC(=O)NCc2cccc3ccccc23)[C@]2(C(=O)OCC)CCCCC/C=C/12,6.2,nt,nt,nt,2.9
O=C(CN1C(=O)C2(OCCCO2)c2ccccc21)NCc1ccc2ccccc2c1,2.3,nt,nt,nt,-2.5
S=c1[nH]nc(-c2ccco2)n1-c1ccccc1Cl,0.6,16.0*,-4.2,-2.5,-0.8
Nc1nc(NCCCN2CCOCC2)nc(Nc2ccc(F)cc2)c1[N+](=O)[O-],6.4,8.1*,-5.5,-0.2,3.6
Cc1c(-n2c(-c3ccccc3Cl)n[nH]c2=S)c(=O)n(-c2ccccc2)n1C,-7.7,74.0*,-8.9,-4.8,0.0
CCOC(=O)Cc1nc(N2CCN(C(=O)C3CCCO3)CC2)c2c(C)c(C(=O)OCC)sc2n1 (centres undefined),-15.1,nt,nt,nt,-11.3
COc1ccc(C2Nc3ccccc3C(=O)N2Cc2ccco2)cc1CN1C(=O)c2ccccc2C1=O (centres undefined),-18.1,-1.1,-4.7,4.7*!,-13.5
O=[N+]([O-])c1ccccc1/C=C/C=N/n1c(-c2ccco2)n[nH]c1=S,0.9,9.8*,4.3,-2.1,2.5
Cc1cc(C)c2[nH]c(=O)c(CN(Cc3cccnc3)C(=S)NCCCN(C)C)cc2c1,-5.0,9.3*,0.3,-2.1,-0.9
COc1ccc(/C=N\NC(=O)CN2CCN(Cc3ccccc3)CC2)cc1OCc1ccccc1,-1.2,nt,nt,nt,-0.9
CCN1CCN(C(=O)c2ccc3c(Cl)c4c(nc3c2)CCCC4)CC1,-2.1,8.2*,-7.1,-1.1,3.0
O=C(OCc1ccc(F)cc1)c1ccc2c(c1)-c1ccccc1C2=O,1.0,-2.1,-10.0,4.6*,2.6
CN(C)CCn1c(SCc2ccccc2C#N)nc2c(sc3ccccc32)c1=O,-69.4,10.4*,-6.8,2.5,-53.2
CC1=NN(c2ccccc2)C(=O)/C1=C/c1ccc(Cl)cc1,3.4,-0.8,0.8,-4.2,16.4*
O=C1C=C(OCCF)CC(c2ccc(Br)cc2)O1 (centres undefined),3.0,nt,nt,nt,2.0
O=C(Nc1nnc(SCC(=O)N2CCCCC2)s1)c1ccccc1F,-15.1,9.2*,-12.4,0.7,-2.6
C=CCN(CC#CC1=CCCCC1)Cc1ccccc1,3.9,nt,nt,nt,0.5
Clc1ccc(-c2nnc(-c3ccco3)o2)cc1,-9.9,-0.3,58.2*,-1.3,-4.1
